The source made the active and inactive calls. No cut-off for these calls is given here.
Legend:
Escherichia coli [1] = assay: Increase in ompX-lacZ expression in Escherichia coli deltaompX mutant assessed as increase in beta-galactosidase activity after 60 mins relative to control; format: functional, organism-based
Procedure, shortened: (§1)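 Strains electrotransformed with an ompX–lacZ fusion plasmid (pMD08): E. coli JM109, MC1061 ompX::Cm, AG100, CH164 (marA), E. aerogenes ATCC 15038. Grown in LB (with or without NaCl) to OD600 0.2 at 37°C. Treated with subinhibitory stresses (MIC-derived) or NaCl osmotic shock. Miller units read after 60 min; means of five independent experiments with SD.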

Escherichia coli [2] = assay: Increase in ompX-lacZ expression in Escherichia coli JM109 assessed as ompX upregulation after 60 mins relative to control; format: functional, organism-based; procedure, shortened: as §1
Escherichia coli [3] = assay: Increase in ompX-lacZ expression in Escherichia coli JM109 assessed as increase in beta-galactosidase activity after 60 mins relative to control; format: functional, organism-based; procedure, shortened: as §1
Klebsiella aerogenes [4] = assay: Increase in ompX-lacZ expression in Enterobacter aerogenes ATCC 15038 assessed as ompX upregulation after 60 mins relative to control; format: functional, organism-based; procedure, shortened: as §1
Klebsiella aerogenes [5] = assay: Increase in ompX-lacZ expression in Enterobacter aerogenes ATCC 15038 assessed as increase in beta-galactosidase activity after 60 mins relative to control; format: functional, organism-based; procedure, shortened: as §1
Escherichia coli [6] = assay: Effect on ompF-lacZ fusion translation in wild type Escherichia coli MC1061 assessed as percent decrease in Miller units of beta-galactosidase activity after 60 mins relative to control; format: functional; design: scale not given: the % may be the effect or the level left
Procedure, shortened: (§2)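 E. coli strains carrying ompF-lacZ reporter constructs (pCeJa01/pCeJa02) were grown in LB broth, with or without NaCl, to early exponential phase (OD600 0.2). Stress compounds were then added at subinhibitory concentrations, set from MICs for each strain and promoter, and incubation continued at 37°C. Beta-galactosidase activity (Miller method) was read at time intervals. Percent decrease versus control was calculated, with Student t test and standard deviations.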

Escherichia coli [7] = assay: Effect on ompF-lacZ fusion translation in wild type Escherichia coli MC1061 assessed as percent decrease in Miller units of beta-galactosidase activity after 90 mins relative to control; format: functional; design: scale not given: the % may be the effect or the level left
Procedure, shortened: (§3)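 ompF promoter–lacZ fusions (pCeJa01, pCeJa02) carried in E. coli AG100 and its marA mutant CH164, and in MC1061 and MC1061 ompX::Cm. Cultures grown in LB (with or without NaCl) to OD600 0.2, then stress added at subinhibitory levels set per strain and promoter from MIC assays, 37°C. β-Galactosidase measured at time intervals (Miller method); percent decrease versus control, SD, Student t test.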

Escherichia coli [8] = assay: Effect on ompF-lacZ fusion translation in wild type Escherichia coli MC1061 assessed as percent decrease in Miller units of beta-galactosidase activity after 120 mins relative to control; format: functional; design: scale not given: the % may be the effect or the level left; procedure, shortened: as §3
Escherichia coli [9] = assay: Effect on ompF-lacZ fusion translation in ompX-negative Escherichia coli mutant assessed as percent decrease in Miller units of beta-galactosidase activity after 90 mins relative to control; format: functional; design: scale not given: the % may be the effect or the level left; procedure, shortened: as §3
Escherichia coli [10] = assay: Effect on ompF-lacZ fusion translation in ompX-negative Escherichia coli mutant assessed as percent decrease in Miller units of beta-galactosidase activity after 120 mins relative to control; format: functional; design: scale not given: the % may be the effect or the level left; procedure, shortened: as §3
Escherichia coli [11] = assay: Effect on ompF-lacZ fusion translation in wild type Escherichia coli AG100 assessed as percent decrease in Miller units of beta-galactosidase activity after 60 mins relative to control; format: functional; design: scale not given: the % may be the effect or the level left; procedure, shortened: as §3
Escherichia coli [12] = assay: Increase in ompX-lacZ expression in Escherichia coli deltaompX mutant assessed as ompX upregulation after 60 mins relative to control; format: functional
Procedure, shortened: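 E. coli ompX::Cm strain transformed by electroporation with pMD08 (ompX-lacZ fusion), grown in LB broth (with or without NaCl) to OD600 0.2. Stresses were then added at strain-specific subinhibitory concentrations derived from MICs; osmotic shock was given as NaCl. Cultures were incubated 60 min at 37°C with growth rate monitored. Miller-unit beta-galactosidase activity is the mean of five independent experiments with SD.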

Escherichia coli [13] = assay: Increase in ompX-lacZ expression in marA-negative Escherichia coli CH164 mutant assessed as beta-galactosidase activity after 60 mins relative to control; format: functional; procedure, shortened: as §1
Escherichia coli [14] = assay: Effect on ompF-lacZ fusion translation in wild type Escherichia coli AG100 assessed as percent decrease in Miller units of beta-galactosidase activity after 90 mins relative to control; format: functional; design: scale not given: the % may be the effect or the level left; procedure, shortened: as §2
Escherichia coli [15] = assay: Effect on ompF-lacZ fusion translation in wild type Escherichia coli AG100 assessed as percent decrease in Miller units of beta-galactosidase activity after 120 mins relative to control; format: functional; design: scale not given: the % may be the effect or the level left; procedure, shortened: as §3
Escherichia coli [16] = assay: Effect on ompF-lacZ fusion transcription in wild type Escherichia coli MC1061 assessed as percent decrease in Miller units of beta-galactosidase activity after 90 mins relative to control; format: functional; design: scale not given: the % may be the effect or the level left; procedure, shortened: as §3
Escherichia coli [17] = assay: Effect on ompF-lacZ fusion transcription in wild type Escherichia coli MC1061 assessed as percent decrease in Miller units of beta-galactosidase activity after 120 mins relative to control; format: functional; design: scale not given: the % may be the effect or the level left; procedure, shortened: as §3
Escherichia coli [18] = assay: Effect on ompF-lacZ fusion transcription in ompX-negative Escherichia coli mutant assessed as percent decrease in Miller units of beta-galactosidase activity after 90 mins relative to control; format: functional; design: scale not given: the % may be the effect or the level left; procedure, shortened: as §3
Escherichia coli [19] = assay: Effect on ompF-lacZ fusion transcription in ompX-negative Escherichia coli mutant assessed as percent decrease in Miller units of beta-galactosidase activity after 120 mins relative to control; format: functional; design: scale not given: the % may be the effect or the level left; procedure, shortened: as §3
Escherichia coli [20] = assay: Effect on ompF-lacZ fusion transcription in wild type Escherichia coli AG100 assessed as percent decrease in Miller units of beta-galactosidase activity after 60 mins relative to control; format: functional; design: scale not given: the % may be the effect or the level left; procedure, shortened: as §3
Escherichia coli [21] = assay: Effect on ompF-lacZ fusion transcription in wild type Escherichia coli AG100 assessed as percent decrease in Miller units of beta-galactosidase activity after 120 mins relative to control; format: functional; design: scale not given: the % may be the effect or the level left; procedure, shortened: as §3
Escherichia coli [22] = assay: Effect on ompF-lacZ fusion translation in ompX-negative Escherichia coli mutant assessed as percent decrease in Miller units of beta-galactosidase activity after 60 mins relative to control; format: functional; design: scale not given: the % may be the effect or the level left; procedure, shortened: as §3
Klebsiella aerogenes [23] = assay: Induction of ompX-lacZ expression in Enterobacter aerogenes ATCC 15038 assessed as total RNA content after 30 mins by RT-PCR; format: functional, organism-based
Escherichia coli [24] = assay: Effect on ompF-lacZ fusion transcription in ompX-negative Escherichia coli mutant assessed as percent decrease in Miller units of beta-galactosidase activity after 60 mins relative to control; format: functional; design: scale not given: the % may be the effect or the level left; procedure, shortened: as §3
Escherichia coli [25] = assay: Effect on ompF-lacZ fusion translation in marA-negative Escherichia coli CH164 mutant assessed as percent decrease in Miller units of beta-galactosidase activity after 60 mins relative to control; format: functional; design: scale not given: the % may be the effect or the level left; procedure, shortened: as §2
Escherichia coli [26] = assay: Effect on ompF-lacZ fusion translation in marA-negative Escherichia coli CH164 mutant assessed as percent decrease in Miller units of beta-galactosidase activity after 90 mins relative to control; format: functional; design: scale not given: the % may be the effect or the level left; procedure, shortened: as §2
Escherichia coli [27] = assay: Effect on ompF-lacZ fusion translation in marA-negative Escherichia coli CH164 mutant assessed as percent decrease in Miller units of beta-galactosidase activity after 120 mins relative to control; format: functional; design: scale not given: the % may be the effect or the level left; procedure, shortened: as §2
Escherichia coli [28] = assay: Effect on ompF-lacZ fusion transcription in wild type Escherichia coli AG100 assessed as percent decrease in Miller units of beta-galactosidase activity after 90 mins relative to control; format: functional; design: scale not given: the % may be the effect or the level left; procedure, shortened: as §3
Escherichia coli [29] = assay: Effect on ompF-lacZ fusion transcription in marA-negative Escherichia coli CH164 mutant assessed as percent decrease in Miller units of beta-galactosidase activity after 60 mins relative to control; format: functional; design: scale not given: the % may be the effect or the level left; procedure, shortened: as §3
Escherichia coli [30] = assay: Effect on ompF-lacZ fusion transcription in marA-negative Escherichia coli CH164 mutant assessed as percent decrease in Miller units of beta-galactosidase activity after 90 mins relative to control; format: functional; design: scale not given: the % may be the effect or the level left; procedure, shortened: as §3
Escherichia coli [31] = assay: Effect on ompF-lacZ fusion transcription in marA-negative Escherichia coli CH164 mutant assessed as percent decrease in Miller units of beta-galactosidase activity after 120 mins relative to control; format: functional; design: scale not given: the % may be the effect or the level left; procedure, shortened: as §2
Escherichia coli [32] = assay: Induction of ompX transcription in SoxS-positive Escherichia coli K12 relative to control; format: functional

CCn1cc(C(=O)O)c(=O)c2ccc(C)nc21
Activity (Escherichia coli [1]): Active
Activity (Escherichia coli [2]): Active
Activity (Escherichia coli [3]): Active
Activity (Klebsiella aerogenes [4]): Active
Activity (Klebsiella aerogenes [5]): Active

NCCc1ccccc1
Activity (Escherichia coli [1]): Active
Activity (Escherichia coli [2]): Active
Activity (Escherichia coli [3]): Active
Activity (Klebsiella aerogenes [4]): Active
Activity (Klebsiella aerogenes [5]): Active

c1ccc(-c2ccccn2)nc1 [DIPYRIDYL]
Activity (Escherichia coli [6]): 7.4%
Activity (Escherichia coli [7]): 16.1%
Activity (Escherichia coli [8]): 18.4%
Activity (Escherichia coli [9]): 19%
Activity (Escherichia coli [10]): 28.6%
Activity (Escherichia coli [11]): 52%
Activity (Escherichia coli [12]): 2
Activity (Escherichia coli [2]): Active
Activity (Escherichia coli [3]): Active
Activity (Klebsiella aerogenes [4]): Active
Activity (Klebsiella aerogenes [5]): Active
Activity (Escherichia coli [13]): Active
Activity (Escherichia coli [14]): 53%
Activity (Escherichia coli [15]): 55%

CCn1cc(C(=O)O)c(=O)c2cc(F)c(N3CCNCC3)cc21 [NORFLOXACIN]
Activity (Escherichia coli [7]): 27.1%
Activity (Escherichia coli [8]): 27.5%
Activity (Escherichia coli [9]): 21.7%
Activity (Escherichia coli [10]): 22%
Activity (Escherichia coli [11]): 14.1%
Activity (Escherichia coli [1]): Active
Activity (Escherichia coli [2]): Active
Activity (Escherichia coli [3]): Active
Activity (Klebsiella aerogenes [4]): Active
Activity (Klebsiella aerogenes [5]): Active
Activity (Escherichia coli [13]): 1.5
Activity (Escherichia coli [16]): 14.9%
Activity (Escherichia coli [17]): 24%
Activity (Escherichia coli [15]): 16.6%
Activity (Escherichia coli [18]): 18.6%
Activity (Escherichia coli [19]): 19.2%
Activity (Escherichia coli [20]): 13.2%
Activity (Escherichia coli [21]): 8.2%

CO[C@@H]1[C@@H](OC(N)=O)[C@@H](O)[C@H](Oc2ccc3c(O)c(NC(=O)c4ccc(O)c(CC=C(C)C)c4)c(=O)oc3c2C)OC1(C)C [NOVOBIOCIN]
Activity (Escherichia coli [6]): 21.3%
Activity (Escherichia coli [7]): 38.4%
Activity (Escherichia coli [8]): 50.9%
Activity (Escherichia coli [22]): 28.4%
Activity (Escherichia coli [9]): 45.3%
Activity (Escherichia coli [10]): 55.2%
Activity (Escherichia coli [11]): 48.5%
Activity (Escherichia coli [12]): 2
Activity (Escherichia coli [2]): Active
Activity (Escherichia coli [3]): Active
Activity (Klebsiella aerogenes [4]): Active
Activity (Klebsiella aerogenes [5]): Active
Activity (Escherichia coli [13]): Active
Activity (Klebsiella aerogenes [23]): Active
Activity (Escherichia coli [16]): 28.6%
Activity (Escherichia coli [17]): 36.5%
Activity (Escherichia coli [24]): 17%
Activity (Escherichia coli [14]): 39.8%
Activity (Escherichia coli [15]): 46.8%
Activity (Escherichia coli [25]): 23.6%
Activity (Escherichia coli [26]): 21.2%
Activity (Escherichia coli [27]): 26.9%
Activity (Escherichia coli [18]): 25.3%
Activity (Escherichia coli [19]): 36%
Activity (Escherichia coli [20]): 25.5%
Activity (Escherichia coli [28]): 32.6%
Activity (Escherichia coli [21]): 25.7%
Activity (Escherichia coli [29]): 9.5%
Activity (Escherichia coli [30]): 20%
Activity (Escherichia coli [31]): 24.5%

C[n+]1ccc(-c2cc[n+](C)cc2)cc1 [PARAQUAT]
Activity (Escherichia coli [1]): Active
Activity (Escherichia coli [2]): Active
Activity (Escherichia coli [3]): Active
Activity (Klebsiella aerogenes [4]): Active
Activity (Klebsiella aerogenes [5]): Active
Activity (Escherichia coli [32]): 1.2

O=C(O)c1ccccc1O [SALICYLIC ACID]
Activity (Escherichia coli [6]): 42.5%
Activity (Escherichia coli [7]): 46.8%
Activity (Escherichia coli [8]): 45.6%
Activity (Escherichia coli [22]): 35.3%
Activity (Escherichia coli [9]): 40.9%
Activity (Escherichia coli [10]): 43.7%
Activity (Escherichia coli [11]): 59%
Activity (Escherichia coli [12]): 2
Activity (Escherichia coli [2]): Active
Activity (Escherichia coli [3]): Active
Activity (Klebsiella aerogenes [4]): Active
Activity (Klebsiella aerogenes [5]): Active
Activity (Klebsiella aerogenes [23]): Active
Activity (Escherichia coli [16]): 25%
Activity (Escherichia coli [17]): 17.3%
Activity (Escherichia coli [24]): 21%
Activity (Escherichia coli [14]): 51.8%
Activity (Escherichia coli [15]): 49%
Activity (Escherichia coli [18]): 26%
Activity (Escherichia coli [19]): 14.8%
Activity (Escherichia coli [20]): 29.9%
Activity (Escherichia coli [28]): 25.7%
Activity (Escherichia coli [21]): 15.8%
Activity (Escherichia coli [29]): 17.4%
Activity (Escherichia coli [30]): 15.5%

— ChEMBL document CHEMBL1154405, “An early response to environmental stress involves regulation of OmpX and OmpF, two enterobacterial outer membrane pore-forming proteins” (2007)
